Converted amounts (≈) assume the structure as drawn. The source made the active and inactive calls. No cut-off for these calls is given here.
Experiments:
Leishmania donovani [1] = experiment: Antileishmanial activity against Leishmania donovani axenic amastigotes
L6 = experiment: Cytotoxicity against rat L6 cells after 4 days; assay type: cell-based; conditions: L6, 96 h
Procedure, shortened: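 Non-infected L6 cells seeded at 2000 cells/well in RPMI 1640, 10% FBS, 2 mM L-glutamine, exposed to serial drug dilutions 4 d at 37 °C, 5% CO₂. […] after 2–4 h. IC50 from sigmoidal inhibition curve; means of at least two independent assays in duplicate.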

Leishmania donovani [2] = experiment: Antileishmanial activity against Leishmania donovani infected in mouse peritoneal macrophages after 96 hrs; assay type: functional, organism-based
Procedure, shortened: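 L. donovani amastigotes from axenic culture grown at pH 5.4, 1.2 × 10⁵ per well added to macrophages; free amastigotes removed after 4 h and medium replaced. Compound dilutions added next day, 96 h incubation. Slides methanol-fixed 10 min, stained with 10% Giemsa; infected and non-infected macrophages counted, infection rates versus controls. Means of at least two independent assays in duplicate.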

Trypanosoma cruzi = experiment: Antitrypanosomal activity against Trypanosoma cruzi Tulahuen C2C4 trypomastigotes infected in rat L6 cells after 4 days
[3] = Therapeutic index, ratio of IC50 for rat L6 cells to IC50 for Trypanosoma cruzi
[4] = Therapeutic index, ratio of IC50 for rat L6 cells to IC50 for Leishmania donovani; assay type: cell-based; conditions: read-out: Ratio IC50
Leishmania donovani [5] = experiment: Antileishmanial activity against Leishmania donovani amastigotes infected in mouse peritoneal macrophages after 96 hrs
[6] = Therapeutic index, ratio of IC50 for rat L6 cells to IC50 for Trypanosoma cruzi C2C4; assay type: cell-based; conditions: read-out: Ratio IC50

Row | IC50 (Leishmania donovani [2]) | IC50 (Trypanosoma cruzi) | IC50 (Leishmania donovani [5]) | SMILES | Activity (Leishmania donovani [1]) | IC50 (L6) | selectivity ratio [3] | selectivity ratio [4] | selectivity ratio [6]
1 |  | 0.25 µg/mL (≈ 0.961 µM) |  | O=C(Cn1ccnc1[N+](=O)[O-])NCc1ccccc1 [BENZNIDAZOLE] |  |  | > 360 |  | 
2 | 0.424 µg/mL (≈ 1.09 µM) | 5.8 µg/mL (≈ 14.9 µM) | 4.2 µg/mL (≈ 10.8 µM) | COc1cc(OC)c2c(c1Br)CC(C)(C)N(Cc1ccccc1)C2 |  | 84.8 µg/mL (≈ 217 µM) | 14.6 | 200 | 20.2
3 | 0.377 µg/mL (≈ 1.21 µM) | 19.8 µg/mL (≈ 63.4 µM) | 18.9 µg/mL (≈ 60.5 µM) | COc1cc(OC)c2c(c1Br)CC(C)(C)N=C2C |  | 57.5 µg/mL (≈ 184 µM) |  | 152 | 
4 | 4.06 µg/mL (≈ 17.4 µM) | 44.8 µg/mL (≈ 192 µM) | 18.2 µg/mL (≈ 78 µM) | COc1cc2c(c(OC)c1)C(C)=NC(C)(C)C2 |  | > 90 µg/mL |  | > 22.2 | 
5 | 0.521 µg/mL (≈ 1.75 µM) | 22.7 µg/mL (≈ 76.3 µM) | 30 µg/mL (≈ 101 µM) | COc1cc(O)cc2c1CN(Cc1ccccc1)C(C)(C)C2 |  | 79.6 µg/mL (≈ 268 µM) |  | 153 | 
6 | 1.02 µg/mL (≈ 2.34 µM) | 3.7 µg/mL (≈ 8.46 µM) | 2.4 µg/mL (≈ 5.49 µM) | COc1cc(OC)c2c(c1I)CC(C)(C)N(Cc1ccccc1)C2 |  | 66 µg/mL (≈ 151 µM) | 17.8 | 64.5 | 27.5
7 | 4.67 µg/mL (≈ 10.9 µM) | 44.8 µg/mL (≈ 104 µM) |  | COc1cc(OS(=O)(=O)C(F)(F)F)cc2c1CN(Cc1ccccc1)C(C)(C)C2 | inactive | > 90 µg/mL |  | > 19.2 | 

More lines, now with the values behind:

Row | SMILES | IC50 (Leishmania donovani [2]) | IC50 (Trypanosoma cruzi) | IC50 (Leishmania donovani [5]) | Activity (Leishmania donovani [1]) | IC50 (L6) | selectivity ratio [3] | selectivity ratio [4] | selectivity ratio [6]
8 | COc1ccc(I)c2c1CNC(C)(C)C2 | 0.341 µg/mL (≈ 1.08 µM) | 10 µg/mL (≈ 31.5 µM) |  | inactive | 83.9 µg/mL (≈ 265 µM) |  |  | 
9 | COc1cc([C@@H]2c3cc4c(cc3[C@H](O)[C@H]3COC(=O)[C@H]23)OCO4)cc(OC)c1OC [PODOFILOX] |  |  |  |  | 0.006 µg/mL (≈ 0.0145 µM) |  |  | 
10 | COc1cc2c(c(OC)c1)C=NC(C)(C)C2 | > 5 µg/mL | 59.1 µg/mL (≈ 270 µM) | 18.3 µg/mL (≈ 83.5 µM) |  | > 90 µg/mL |  |  | 
11 | COc1cc(OC)c(-c2ccc(O)cc2)c2c1CNC(C)(C)C2 | > 5 µg/mL | 45.2 µg/mL (≈ 144 µM) | 12.8 µg/mL (≈ 40.7 µM) |  | 28.2 µg/mL (≈ 90 µM) |  |  | 
12 | COc1ccc(-c2ccc(O)cc2CO)c2c1CNC(C)(C)C2 | 3.55 µg/mL (≈ 11.3 µM) | > 30 µg/mL | > 30 µg/mL |  | > 90 µg/mL |  |  | 
13 | COc1cccc2c1CNC(C)(C)C2 | > 5 µg/mL | 33 µg/mL (≈ 173 µM) |  | inactive | > 90 µg/mL |  |  | 
14 | COc1cc(OC)c2c(c1I)CC(C)(C)NC2 | 0.463 µg/mL (≈ 1.33 µM) | 37.7 µg/mL (≈ 109 µM) | > 10 µg/mL |  | 33.2 µg/mL (≈ 95.6 µM) |  |  | 
15 | COc1cc(OC)c2c(c1Br)CC(C)(C)NC2 | 0.628 µg/mL (≈ 2.09 µM) | 40.7 µg/mL (≈ 136 µM) | > 10 µg/mL |  | > 90 µg/mL |  |  | 
16 | COc1ccc(I)c2c1CN(Cc1ccccc1)C(C)(C)C2 | 3.87 µg/mL (≈ 9.49 µM) | 5.2 µg/mL (≈ 12.8 µM) |  | inactive | 30 µg/mL (≈ 73.7 µM) | 5.77 | 7.8 | 
17 | COc1ccc(-c2c(OC)cc(OC)c3c2CC(C)(C)N=C3C)cc1 | > 5 µg/mL | 3.6 µg/mL (≈ 10.6 µM) | > 30 µg/mL |  | 43.4 µg/mL (≈ 128 µM) | 12.1 |  | 
18 | COc1cc2c(c(OC)c1)CN(Cc1ccccc1)C(C)(C)C2 | 1.4 µg/mL (≈ 4.48 µM) | 20.1 µg/mL (≈ 64.5 µM) | > 10 µg/mL |  | > 90 µg/mL |  | > 64.5 | 
19 | COc1cc2c(c(OC)c1)CNC(C)(C)C2 | 3.46 µg/mL (≈ 15.6 µM) | > 90 µg/mL | > 30 µg/mL |  | > 90 µg/mL |  |  | 
20 | COc1cc(OC)c(-c2ccc(O)c3ccccc23)c2c1CNC(C)(C)C2 | 0.349 µg/mL (≈ 0.96 µM) | 5.5 µg/mL (≈ 15.1 µM) | 5.2 µg/mL (≈ 14.3 µM) |  | 8.4 µg/mL (≈ 23.1 µM) | 1.53 | 24.1 | 1.62
21 | CCN(CC)CCCC(C)Nc1ccnc2cc(Cl)ccc12 (centres undefined) [CHLOROQUINE] | 0.23 µg/mL (≈ 0.719 µM) |  |  |  |  |  | 1090 | 

From ChEMBL document CHEMBL1149756, “Synthesis and antiprotozoal activities of simplified analogs of naphthylisoquinoline alkaloids” (Eur J Med Chem, 2008)
